According to PMC11923060 (Scientific Reports, 2025):

Key:
testes [1] = assay: Western blot of junction proteins in testicular tissue; assay type: in vivo, Kunming mice; conditions: Days 20 and 40, + LPS, vs LPS group, n = 10 mice/group
How it was run: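 Male Kunming mice (8–10 wk), n = 10/group, gavaged with test peptide 0.5 mg/kg or antibiotic control 25 mg/kg in 200 µL saline for 20 d (10 doses) or 40 d (20 doses), then one i.p. LPS 5 mg/kg; killed 24 h later. ~100 mg testis homogenized in RIPA/protease inhibitors; PVDF blocked in skim milk 2 h, primary antibody overnight 4 °C, secondary 2 h, ECL.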

testes [2] = assay: Immunofluorescence of tight junction proteins in testicular tissue; assay type: in vivo, Kunming mice; conditions: Days 20 and 40, + LPS, compared to the LPS group, n = 10 mice/group

polymyxin B
protein expression of TWIST1 (Western blot) (testes [1]): significantly inhibited | expression of Claudin-1 (immunofluorescence) (testes [2]): significant increases | expression of N-cadherin (immunofluorescence) (testes [2]): significant increases
